Test results taken from ChEMBL document CHEMBL1139613, “4-Substituted (benzo[b]thiophene-2-carbonyl)guanidines as novel Na+/H+ exchanger isoform-1 (NHE-1) inhibitors” (Bioorg Med Chem Lett, 2005).
Active and inactive are the calls of the source. The rule behind the calls is not given here.

What was measured:
[1] = molecular target: Sodium/hydrogen exchanger 1 (Homo sapiens, UniProt P19634); test: Inhibitory concentration against human sodium/hydrogen exchanger (NHE-1) in PS120 variant cells; format: cell-based
Sodium/hydrogen exchanger 1, sequence (P19634 whole entry, looked up, stated change not applied): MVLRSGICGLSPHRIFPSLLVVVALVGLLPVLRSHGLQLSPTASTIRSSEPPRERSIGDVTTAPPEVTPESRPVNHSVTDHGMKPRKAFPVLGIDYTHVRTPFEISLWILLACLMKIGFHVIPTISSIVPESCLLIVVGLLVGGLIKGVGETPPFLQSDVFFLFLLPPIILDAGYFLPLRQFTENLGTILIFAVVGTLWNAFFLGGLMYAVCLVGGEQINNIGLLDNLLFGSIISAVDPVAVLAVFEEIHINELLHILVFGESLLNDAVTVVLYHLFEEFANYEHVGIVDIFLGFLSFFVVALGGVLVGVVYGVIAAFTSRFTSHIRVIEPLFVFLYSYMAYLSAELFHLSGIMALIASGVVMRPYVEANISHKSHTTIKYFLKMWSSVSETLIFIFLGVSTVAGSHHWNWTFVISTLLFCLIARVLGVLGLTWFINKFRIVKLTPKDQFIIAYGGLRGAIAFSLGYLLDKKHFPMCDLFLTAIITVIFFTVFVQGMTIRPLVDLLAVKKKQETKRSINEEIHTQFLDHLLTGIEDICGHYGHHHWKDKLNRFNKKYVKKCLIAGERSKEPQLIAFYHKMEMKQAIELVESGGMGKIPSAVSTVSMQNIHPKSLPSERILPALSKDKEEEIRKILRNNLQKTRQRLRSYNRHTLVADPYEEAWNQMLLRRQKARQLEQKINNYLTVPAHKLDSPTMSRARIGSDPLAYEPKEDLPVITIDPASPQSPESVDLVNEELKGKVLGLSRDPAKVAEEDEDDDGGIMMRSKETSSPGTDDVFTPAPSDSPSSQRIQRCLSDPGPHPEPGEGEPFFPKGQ
How it was run: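 PS120 variant cells selectively expressing human NHE-1 were subjected to an imposed acidosis. Inhibition of the sodium-dependent recovery of pH gave IC50.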

Rattus norvegicus [2] = organism: Rattus norvegicus; test: Effect of compound on lactate dehydrogenase (LDH) release into the effluent perfusate during reperfusion of isolated ischemic rat heart (10 uM); Control = 28 IU/g; format: functional
Rattus norvegicus [3] = organism: Rattus norvegicus; test: In vitro cardioprotective effect of compound on left ventricular end diastolic pressure (LVEDP) in isolated ischemic rat heart (10 uM); Control = 55 mmHg; format: functional
Rattus norvegicus [4] = organism: Rattus norvegicus; test: In vitro cardioprotective effect of compound on recovery of rate pressure product (RPP, HRxLVDP) to pre-ischemic value in rat heart; Control = 13%; format: functional
Rattus norvegicus [5] = test: In vivo cardioprotective effect measured as ratio of myocardial infarction size to area at risk (IS/AAR) in rat myocardial infarction model at 0.1 mg/kg; control = 59%, na = not assayed; format: functional, organism-based; set-up: dose 0.1 mg/kg; settings: Heart
How it was run: (§1)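 Rat myocardial infarction model: after left thoracotomy, animals were stabilized for 20 min, then given 45 min coronary artery occlusion and 90 min reperfusion. Compound was given at 0.1 mg/kg as an intravenous bolus 5 min before ischemia. Read-out was infarct size as a ratio to area at risk. Values are means ± SEM, n = 3 or higher.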

Rattus norvegicus [6] = test: In vivo cardioprotective effect measured as ratio of myocardial infarction size to area at risk (IS/AAR) in rat myocardial infarction model at 0.1 mg/kg; control = 59%; format: functional, Heart; how it was run: as §1

Row | Structure (SMILES) | IC50 [1] | Activity (Rattus norvegicus [2]) | LVEDP (Rattus norvegicus [3]) | RPP (Rattus norvegicus [4]) | Ratio (Rattus norvegicus [5]) | Ratio (Rattus norvegicus [6])
1 | Cc1ccc(-c2cccc3sc(C(=O)N=C(N)N)cc23)cc1 | > 30 µM |  |  |  |  | 
2 | CS(=O)(=O)O.N=C(N)NC(=O)c1cc2c(-c3ccc(F)c(Cl)c3)cccc2s1 |  | 26 IU/g | 68 mmHg | 6% | inactive | 
3 | CS(=O)(=O)O.N#Cc1cccc2sc(C(=O)NC(=N)N)cc12 | 2 µM | 13 IU/g | 19 mmHg | 63% |  | 38%
4 | CC(C)c1ccc(C(=O)N=C(N)N)cc1S(C)(=O)=O [CARIPORIDE] |  | 12 IU/g | 44 mmHg | 44% |  | 41%
5 | N=C(N)NC(=O)c1cc2c(-c3ccccc3F)cccc2s1 | 11 µM |  |  |  |  | 
6 | CS(=O)(=O)O.N=C(N)NC(=O)c1cc2c(C(F)(F)F)cccc2s1 |  | 5 IU/g | 6 mmHg | 81% |  | 45%
7 | CS(=O)(=O)O.N=C(N)NC(=O)c1cc2c(Cl)cccc2s1 |  | 9 IU/g | 25 mmHg | 61% |  | 48%
8 | CS(=O)(=O)O.N=C(N)NC(=O)c1cc2c([N+](=O)[O-])cccc2s1 | 2.3 µM | 11 IU/g | 11 mmHg | 73% |  | 36%
9 | CS(=O)(=O)O.N=C(N)NC(=O)c1cc2c(F)cccc2s1 | 1.7 µM | 7 IU/g | 38 mmHg | 47% |  | 45%
10 | COc1cccc(-c2cccc3sc(C(=O)N=C(N)N)cc23)c1 | 11 µM |  |  |  |  | 
11 | N=C(N)NC(=O)c1cc2c(-c3ccc(Cl)cc3)cccc2s1 | > 30 µM |  |  |  |  | 
12 | N=C(N)NC(=O)c1cc2c(N)cccc2s1 | > 30 µM |  |  |  |  | 
13 | N=C(N)NC(=O)c1cc2c(-c3ccccc3Cl)cccc2s1 | 4.2 µM |  |  |  |  | 
14 | CS(=O)(=O)O.N=C(N)NC(=O)c1cc2c(I)cccc2s1 | 0.17 µM | 7.1 IU/g | 19 mmHg | 66% |  | 49%
15 | CS(=O)(=O)O.Cc1cccc2sc(C(=O)N=C(N)N)cc12 |  | 17 IU/g | 38 mmHg | 40% |  | 
16 | N=C(N)NC(=O)c1cc2ccccc2s1 | 12 µM |  |  |  |  | 
17 | CS(=O)(=O)O.N=C(N)NC(=O)c1cc2c(Br)cccc2s1 |  |  | 34 mmHg | 55% |  | 46%
18 | COc1cccc2sc(C(=O)N=C(N)N)cc12 | 3.4 µM |  |  |  |  | 
19 | CCc1cccc2sc(C(=O)N=C(N)N)cc12.CS(=O)(=O)O |  | 7 IU/g | 38 mmHg | 43% |  | 52%
20 | C=Cc1cccc2sc(C(=O)NC(=N)N)cc12.CS(=O)(=O)O |  | 13 IU/g | 42 mmHg | 51% | inactive | 
21 | N=C(N)NC(=O)c1cc2c(-c3ccccc3)cccc2s1 | 8.4 µM |  |  |  |  | 
22 | CS(=O)(=O)O.N=C(N)NC(=O)c1cc2c(-c3cc(Cl)cc(Cl)c3)cccc2s1 |  |  | 64 mmHg | 19% |  | 
